From ChEMBL document CHEMBL6177922, “Antibacterial activity of the structurally novel C-2 amine-substituted analogues based on quinoxaline” (RSC Med Chem, 2025)
≈ marks a conversion by molar mass, not a printed value. Calls of active or inactive are those of the source. No cut-off for these calls is given here.

Legend:
Escherichia coli [1] = experiment: Antibacterial activity against Escherichia coli measured for 15 days; assay type: functional, organism-based; conditions: time 15.0 day
Procedure, shortened: (§1)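 E. coli was serially subcultured in fresh medium, starting from the initial MIC. The MIC was redetermined every 24 h. A reference antibiotic was tested in parallel by twofold dilution. The regimen ran for 24 days in total.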

Cell membrane [2] = experiment: Induction of cell membrane permeabilization in Escherichia coli assessed as increase in fluorescence intensity at 3 times MIC incubated for 8 hrs by PI staining based confocal laser scanning microscopic analysis; assay type: subcellular
Procedure, shortened: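 Log-phase E. coli was washed and resuspended in PBS (10 mM, pH 7.2) at 2 × 10^6 CFU mL−1 (OD600 0.2–0.4). Cells were treated with 3× MIC for 8 h at 37 °C, with a PBS control, then stained with SYTO 9 and PI for 30 min in the dark and imaged by confocal microscopy. Run in duplicate.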

Klebsiella pneumoniae = experiment: Antibacterial activity against drug-resistant Klebsiella pneumoniae assessed as reduction in bacterial growth by broth microdilution method; assay type: functional
Procedure, shortened: (§2)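 Twofold serial dilution (microdilution) MIC in lysogeny broth (LB) medium against drug-resistant strains: MRSA USA300, vancomycin-resistant Enterococci, Klebsiella pneumoniae.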

Staphylococcus aureus [3] = experiment: Antibacterial activity against methicillin-resistant Staphylococcus aureus assessed as increase in number of bacteria at 3 times MIC measured up to 5 hrs; assay type: functional, organism-based
Procedure, shortened: (§3)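 Cells washed three times in sterile saline by centrifugation, moved to fresh TSB at 37 °C. Viable counts plated on TSB agar at 2–17 h. PCE = t − c, the time for a 1-log rise in treated versus control. Run twice.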

Cell membrane [4] = experiment: Induction of cell membrane integrity in methicillin-resistant Staphylococcus aureus assessed as increase in K+ efflux at 3 times MIC by absorption spectrophotometric analysis; assay type: subcellular
Procedure, shortened: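 K+ leakage: mid-log MRSA (6 h) resuspended in 10 mM HEPES (pH 7.3)/5 mM glucose at ~2 × 10^6 CFU mL-1. Incubated with compound at 3× MIC at 37 °C for various times, PBS control. Supernatant K+ measured by atomic absorption spectrophotometry. Duplicate.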

Staphylococcus aureus [5] = experiment: Antibiofilm activity against Methicillin-resistant Staphylococcus aureus assessed as reduction in number of viable cells at 8 times MIC incubated for 24 hrs; assay type: functional, organism-based
Escherichia coli [6] = experiment: Antibiofilm activity against Escherichia coli assessed as reduction in number of viable cells at 4 times MIC incubated for 24 hrs; assay type: functional, organism-based
Procedure, shortened: (§4)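 E. coli was grown to mid-log phase and adjusted to 2 × 10^6 CFU mL−1. Biofilms were grown for 48 h, then the spent medium was removed and loose cells were washed off with PBS. Compound was added at MIC, 2× MIC or 4× MIC for 24 h, with a sterile-medium control. Biofilms were dispersed with trypsin–EDTA, 10-fold dilutions were plated, and colonies were counted after 24 h as log10 CFU mL−1.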

Bacillus subtilis = experiment: Antibacterial activity against drug sensitive Bacillus subtilis 168 assessed as reduction in bacterial growth by broth microdilution method; assay type: functional
Procedure, shortened: (§5)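 MICs were determined by standard twofold serial broth microdilution in lysogeny broth (LB) medium.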

Cell membrane [7] = experiment: Induction of cell membrane depolarization in Escherichia coli assessed as increase in fluorescence intensity at 3 times of MIC measured up to 15 hrs by DiSC3-5 dye based fluorescence analysis; assay type: subcellular
Procedure, shortened: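 Mid-log E. coli (6 h culture) was resuspended in 100 mM KCl, 5 mM HEPES pH 7.3 and 5 mM glucose (1:1:1). Cells were loaded with DiSC3(5) at 8 μM final for 80 min at 37 °C, then exposed to 3× MIC. Fluorescence was read at ex 622 nm / em 670 nm, with a water control.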

Staphylococcus aureus [8] = experiment: Antibacterial activity against methicillin-resistant Staphylococcus aureus assessed as increase in number of bacteria at 2 times MIC measured at 3 hrs; assay type: functional, organism-based; procedure, shortened: as §3
Staphylococcus aureus [9] = experiment: Antibacterial activity against drug sensitive Staphylococcus aureus RN4220 assessed as reduction in bacterial growth by broth microdilution method; assay type: functional; procedure, shortened: as §5
Enterococcus = experiment: Antibacterial activity against vancomycin-resistant Enterococcus assessed as reduction in bacterial growth by broth microdilution method; assay type: functional; procedure, shortened: as §2
[10] = Cytotoxicity against human HEK293 cells assessed as inhibition of cell growth incubated for 24 hrs by MTT assay; assay type: toxicity, cell-based
Procedure, shortened: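 MTT assay with 24 h exposure of cells to the samples. IC50 is the concentration giving 50% growth inhibition, reported as mean ± S.D. of three independent experiments.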

Escherichia coli [11] = experiment: Antibiofilm activity against Escherichia coli assessed as reduction in number of viable cells at 2 times MIC incubated for 24 hrs; assay type: functional, organism-based; procedure, shortened: as §4
Escherichia coli [12] = experiment: Antibacterial activity against Escherichia coli measured for 9 days; assay type: functional, organism-based; conditions: time 9.0 day; procedure, shortened: as §1
Staphylococcus aureus [13] = experiment: Drug resistance, ratio of MIC for Staphylococcus aureus after 15 days to MIC for Staphylococcus aureus after initial exposure; assay type: functional; conditions: time 15 day
Procedure, shortened: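 Resistance development: MRSA serially subcultured in fresh medium starting from the initial MIC. MIC reassessed every 24 h over 24 days, alongside a reference antibiotic given in twofold dilutions.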

In the case of `CC(C)(C)c1ccc(CCNc2nc3ccccc3nc2N)cc1`, the Activity (Escherichia coli [1]) is reported as “Active”, the Activity (Cell membrane [2]) is reported as “inactive” and the MIC (Klebsiella pneumoniae) is reported as 128 mg/L (≈ 399 µM). The Activity (Staphylococcus aureus [3]) was “Active”, the Activity (Cell membrane [4]) was “Active” and the Activity (Staphylococcus aureus [5]) was “Active”. The Activity (Escherichia coli [6]) was “Active”, the MIC (Bacillus subtilis) was 8 mg/L (≈ 25 µM) and the Activity (Cell membrane [7]) was “Active”. The Activity (Staphylococcus aureus [8]) was “Active”, the MIC (Staphylococcus aureus [9]) was 4 mg/L (≈ 12.5 µM) and the MIC (Enterococcus) was greater than 128 mg/L. The IC50 at 24 h [10] was 129 mg/L (≈ 403 µM), the Activity (Escherichia coli [11]) was “Active” and the Activity (Escherichia coli [12]) was “Active”. The Ratio (Staphylococcus aureus [13]) was 3.
